Laboratory results as given in ChEMBL document CHEMBL2040741, “Hyaladione, an S-methyl cyclohexadiene-dione from Hyalangium minutum” (J Nat Prod, 2012).
≈ marks a conversion by molar mass, not a printed value.

Experiments:
[1] = tested on: Wickerhamomyces anomalus; experiment: Antimicrobial activity against Pichia anamola after 24 to 48 hrs by serial dilution technique; format: functional
Outline: (§1)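 MIC by twofold (1:1) serial dilution in 96-well plates. Medium was MYC (1.0% glucose, 1.0% phytone peptone, 50 mM HEPES, pH 7.0), used for yeasts and fungi.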

[2] = Antimicrobial activity against Nocardia flava after 24 to 48 hrs by serial dilution technique; format: functional
[3] = tested on: L929; experiment: Cytotoxicity against mouse L929 cells after 5 days by MTT assay; format: functional, cell-based; conditions: L929, 120 h
[4] = tested on: Staphylococcus aureus; experiment: Antimicrobial activity against methicillin-resistant Staphylococcus aureus after 24 to 48 hrs by serial dilution technique; format: functional
[5] = tested on: MCF7; experiment: Cytotoxicity against human MCF7 cells after 5 days by MTT assay; format: functional, cell-based; conditions: MCF7, 120 h
[6] = tested on: Rhodotorula glutinis; experiment: Antimicrobial activity against Rhodotorula glutinis after 24 to 48 hrs by serial dilution technique; format: functional; outline: as §1
[7] = Cytotoxicity against human KB-3-1 cells after 5 days by MTT assay; format: functional, cell-based; conditions: KB 3-1, 120 h
[8] = tested on: Schizosaccharomyces pombe; experiment: Antimicrobial activity against Schizosaccharomyces pombe after 24 to 48 hrs by serial dilution technique; format: functional; outline: as §1
[9] = tested on: Mucor hiemalis; experiment: Antimicrobial activity against Mucor hiemalis after 24 to 48 hrs by serial dilution technique; format: functional; outline: as §1
[10] = tested on: HUVEC; experiment: Cytotoxicity against human HUVEC cells after 5 days by MTT assay; format: cell-based; conditions: 120 h
[11] = tested on: Candida albicans; experiment: Antimicrobial activity against Candida albicans after 24 to 48 hrs by serial dilution technique; format: functional; outline: as §1
[12] = tested on: Chromobacterium violaceum; experiment: Antimicrobial activity against Chromobacterium violaceum after 24 to 48 hrs by serial dilution technique; format: functional
[13] = tested on: Pseudomonas aeruginosa; experiment: Antimicrobial activity against Pseudomonas aeruginosa after 24 to 48 hrs by serial dilution technique; format: functional
[14] = tested on: Micrococcus luteus; experiment: Antimicrobial activity against Micrococcus luteus after 24 to 48 hrs by serial dilution technique; format: functional
[15] = tested on: Escherichia coli; experiment: Antimicrobial activity against Escherichia coli after 24 to 48 hrs by serial dilution technique; format: functional

| Compound | MIC ([1]; Hansenula anomala) | MIC [2] | IC50 [3] | MIC [4] | IC50 [5] | MIC [6] | IC50 [7] | MIC [8] | MIC [9] | IC50 [10] | MIC [11] | MIC [12] | MIC [13] | MIC [14] | MIC [15] | MIC [1] |
| --- | --- | --- | --- | --- | --- | --- | --- | --- | --- | --- | --- | --- | --- | --- | --- | --- |
| CSC1=CC(=O)C(N)=C(Cl)C1=O [HYALADIONE] | 33.3 µg/mL (≈ 164 µM) | 3.3 µg/mL (≈ 16.2 µM) | 1470 nM | 0.83 µg/mL (≈ 4.08 µM) | 1230 nM | 1.7 µg/mL (≈ 8.35 µM) | 3930 nM | > 33.3 µg/mL | 16.5 µg/mL (≈ 81 µM) | 2210 nM | > 33.3 µg/mL | 2.1 µg/mL (≈ 10.3 µM) | 8.5 µg/mL (≈ 41.7 µM) | 3.3 µg/mL (≈ 16.2 µM) | 33.3 µg/mL (≈ 164 µM) | – |
| NYSTATIN | – | – | – | – | – | 0.42 µg/mL | – | 1.67 µg/mL | 1.67 µg/mL | – | 1.67 µg/mL | – | – | – | – | 1.67 µg/mL |
| CN(C)[C@@H]1C(O)=C(C(N)=O)C(=O)[C@@]2(O)C(O)=C3C(=O)c4c(O)cccc4[C@@](C)(O)[C@H]3[C@H](O)[C@@H]12.Cl [OXYTETRACYCLINE HYDROCHLORIDE] | – | 1.67 µg/mL | – | 0.104 µg/mL | – | – | – | – | – | – | – | 0.21 µg/mL | – | 0.104 µg/mL | 0.83 µg/mL | – |
